The record followed here is ChEMBL document CHEMBL3808393, “Discovery of Potent and Selective Agonists of δ Opioid Receptor by Revisiting the "Message-Address" Concept” (ACS Med Chem Lett, 2016).

Assay [1] has as its target T1, Mu-type opioid receptor (Homo sapiens, UniProt P35372). Description: Displacement of [3H]DAMGO from human MOR expressed in CHO cell membranes after 60 mins.
Assay [2] concerns the target T2, Delta-type opioid receptor (Homo sapiens, UniProt P41143). Description: Displacement of [3H]DPDPE from human DOR expressed in CHO cell membranes after 60 mins. For orientation: Displacement assays read how much labelled ligand stays bound in the presence of the test substance.
Assay [3] deals with T3, Kappa-type opioid receptor (Homo sapiens, UniProt P41145). The assay is described as follows: Displacement of [3H]U69593 from human KOR expressed in CHO cell membranes after 60 mins.
In assay [4] the target is T2, Delta-type opioid receptor. The assay is described as follows: Agonist activity at human DOR expressed in CHO cell membranes after 60 mins by [35S]GTP-gamma-S binding assay. In short, it runs like this:
(§1)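 Receptor activation by standard [35S]GTP-γ-S binding. Each compound was assayed three times and reported as mean ± SEM.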
On the technique in general: GTPγS resists hydrolysis and so accumulates on activated G proteins.

For assay [5], the target named is T2, Delta-type opioid receptor. The assay is described as follows: Displacement of [3H]DPDPE from human DOR expressed in CHO cell membranes at 1 uM after 60 mins. In short, it runs like this: (§2)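 Competitive radioligand inhibition binding. […] DOR used [3H]DPDPE on membranes of CHO cells expressing human DOR. KOR used [3H]U69593 on CHO cells expressing human KOR. […] Each compound was run three times, mean ± SEM.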

Assay [6] concerns the target T3, Kappa-type opioid receptor. Description: Displacement of [3H]U69593 from human KOR expressed in CHO cell membranes at 1 uM after 60 mins. The method in brief:
as §2

For assay [7], the target named is T1, Mu-type opioid receptor. The assay is described as follows: Displacement of [3H]DAMGO from human MOR expressed in CHO cell membranes at 1 uM after 60 mins.
For assay [8], the target named is T3, Kappa-type opioid receptor. The assay is described as follows: Agonist activity at human KOR expressed in CHO cell membranes after 60 mins by [35S]GTP-gamma-S binding assay. The method in brief:
as §1

The target of assay [9] is T1, Mu-type opioid receptor. The assay is described as follows: Agonist activity at human MOR expressed in CHO cell membranes after 60 mins by [35S]GTP-gamma-S binding assay. The method in brief: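 [35S]GTP-γ-S binding read-out of G-protein activation. Each compound assayed three times, with values given as mean ± standard error of the mean.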

SMILES strings stand for the structures.

T3 sequence (P41145 whole entry): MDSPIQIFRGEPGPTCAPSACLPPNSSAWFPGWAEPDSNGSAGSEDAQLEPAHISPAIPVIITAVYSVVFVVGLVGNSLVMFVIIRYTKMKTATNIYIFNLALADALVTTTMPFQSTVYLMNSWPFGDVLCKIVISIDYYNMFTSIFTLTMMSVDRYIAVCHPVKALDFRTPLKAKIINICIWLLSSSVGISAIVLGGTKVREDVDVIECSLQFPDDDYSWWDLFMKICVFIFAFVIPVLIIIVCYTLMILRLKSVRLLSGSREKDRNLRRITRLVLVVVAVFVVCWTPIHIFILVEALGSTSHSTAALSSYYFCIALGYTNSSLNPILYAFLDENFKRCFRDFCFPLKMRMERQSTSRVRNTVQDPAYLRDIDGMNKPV
T1 sequence (P35372 whole entry): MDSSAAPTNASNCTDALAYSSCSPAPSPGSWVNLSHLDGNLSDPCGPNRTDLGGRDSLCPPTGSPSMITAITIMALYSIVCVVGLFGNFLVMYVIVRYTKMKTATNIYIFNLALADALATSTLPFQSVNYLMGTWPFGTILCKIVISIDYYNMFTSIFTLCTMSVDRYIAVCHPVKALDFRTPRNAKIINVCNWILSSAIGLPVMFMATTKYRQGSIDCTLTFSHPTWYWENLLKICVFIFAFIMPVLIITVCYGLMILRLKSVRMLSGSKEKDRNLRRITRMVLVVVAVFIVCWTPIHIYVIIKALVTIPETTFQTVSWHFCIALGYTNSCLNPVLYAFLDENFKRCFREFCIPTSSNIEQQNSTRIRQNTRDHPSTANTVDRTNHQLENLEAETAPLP
T2 sequence (P41143 whole entry): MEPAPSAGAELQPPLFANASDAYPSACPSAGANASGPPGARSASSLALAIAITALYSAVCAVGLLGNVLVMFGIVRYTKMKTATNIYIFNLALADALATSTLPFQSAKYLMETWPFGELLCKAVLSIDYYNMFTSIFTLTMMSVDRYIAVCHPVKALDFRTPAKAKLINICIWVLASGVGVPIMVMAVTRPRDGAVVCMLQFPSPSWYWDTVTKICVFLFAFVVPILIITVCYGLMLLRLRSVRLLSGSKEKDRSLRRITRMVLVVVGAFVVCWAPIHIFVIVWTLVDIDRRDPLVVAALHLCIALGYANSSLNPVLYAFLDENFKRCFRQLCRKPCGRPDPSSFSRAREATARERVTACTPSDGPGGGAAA

In general, Ki refers to the equilibrium dissociation constant of an inhibitor or competing ligand from its target. As to `COc1ccc(-c2ccc3c(c2)CC[C@H](CN(C)C)[C@@]3(O)c2cccc(OC)c2)cc1`, the inhibition constant (Ki) in assay [1], in [2] and in [3] was greater than 10 µM throughout.
On to `COc1cccc([C@@]2(O)c3ccc(-c4ccc(Cl)c(Cl)c4)cc3CC[C@@H]2CN(C)C)c1`, for which the Ki in assay [1], in assay [2] and in assay [3] was greater than 10 µM throughout.
As usually defined, the EC50 is the concentration giving half of the maximal effect. A lower EC50 goes with an effect from little substance. In general, Emax refers to the greatest response seen or fitted, relative to the assay's reference. For `CN(C)C[C@H]1CCc2cc(-c3ccccc3OC(F)(F)F)ccc2[C@]1(O)c1cccc(O)c1`, the figures for the Ki in [1], in assay [2] and in assay [3] were greater than 10 µM, 0.26 µM and greater than 10 µM, respectively. The compound further registered an EC50 in assay [4] of 1 µM. Also, the Emax in [4] came to 215%.
In general, inhibition refers to the drop in the measured response relative to a control, in per cent. Read a high inhibition as a response far below the control. With `COc1cccc([C@@]2(O)c3ccc(-c4ccccc4C)cc3CC[C@@H]2CN(C)C)c1`, the Ki in assay [1] is greater than 10 µM. In addition, the figures for the inhibition in [5] and in assay [6] were 13% and 16.2%, respectively.
With `COc1cccc(-c2ccc3c(c2)CC[C@H](CN(C)C)[C@@]3(O)c2cccc(OC)c2)c1`, the inhibitory constant (Ki) in assay [1], in [2] and in assay [3] was greater than 10 µM each time.
In [1], `CN(C)C[C@H]1CCc2cc(-c3ccc(Cl)cc3)ccc2[C@]1(O)c1cccc(O)c1` had a Ki greater than 10 µM. The inhibition in assay [5] amounted to 17%; in [6], 8.9%.
As for `COc1cccc([C@@]2(O)c3ccc(-c4ccc(Cl)cc4)cc3CC[C@@H]2CN(C)C)c1`, the Ki in assay [1], in [2] and in assay [3] was greater than 10 µM throughout.
Take `CN(C)C[C@H]1CCc2cc(-c3ccccc3C(F)(F)F)ccc2[C@]1(O)c1cccc(O)c1`: the results for the Ki in assay [1], in assay [2] and in assay [3] were greater than 10 µM, 0.065 µM and greater than 10 µM, respectively. This compound also displayed an EC50 in assay [4] of 0.9 µM. This compound registered an Emax in assay [4] of 217%.
Take `CN(C)C[C@H]1CCc2cc(-c3ccccc3F)ccc2[C@]1(O)c1cccc(O)c1`: the inhibitory constant (Ki) is greater than 10 µM in [1], 0.72 µM in assay [2] and greater than 10 µM in assay [3]. Besides, the EC50 in assay [4] worked out at 1.6 µM. Further, the maximal response (Emax) in assay [4] stood at 172%.
In assay [7], `COc1cccc([C@@]2(O)CCCC[C@@H]2CN(C)C)c1` (racemic) [(R,R)-TRAMADOL] showed an inhibition of 9.6%. In addition, the Ki in assay [2] and in assay [3] was greater than 10 µM in each case.
In the case of `COc1ccc(-c2ccc3c(c2)CC[C@H](CN(C)C)[C@@]3(O)c2cccc(O)c2)cc1`, the inhibition constant Ki in [1] and in assay [3] was greater than 10 µM each time. In assay [5], this compound had an inhibition of 32%.
Compound `COc1ccccc1-c1ccc2c(c1)CCC(CN(C)C)C2(O)c1cccc(O)c1` (single isomer, unassigned; (-)) [listing 1 of 2 here] gave an Emax in assay [4] of 205%.
In the case of `CN(C)C[C@H]1CCc2cc(-c3ccc(C(F)(F)F)cc3)ccc2[C@]1(O)c1cccc(O)c1`, the inhibitory constant (Ki) in assay [1], in [2] and in assay [3] was greater than 10 µM each time.
On to `CN(C)C[C@H]1CCc2cc(-c3ccccc3)ccc2[C@]1(O)c1cccc(O)c1`, for which the inhibition in assay [7] turned out to be 20%. The inhibition in assay [5] was 22%. The Ki in [3] was 0.14 µM. In [8], this compound gave a 50% effective concentration (EC50) of 0.58 µM and a maximal response (Emax) of 187%.
In [1], `COc1cccc(-c2ccc3c(c2)CC[C@H](CN(C)C)[C@@]3(O)c2cccc(O)c2)c1` registered a Ki greater than 10 µM. Also, the inhibition is 43% in assay [5] and 15% in assay [6].
Take `CN(C)C[C@H]1CCCC[C@]1(O)c1cccc(O)c1` (racemic) [O-DESMETHYL TRAMADOL]: the inhibition constant Ki in assay [2] and in assay [3] was greater than 10 µM throughout. This compound also gave a maximum response (Emax) in assay [9] of 220%.
For the compound `COc1cccc([C@@]2(O)c3ccc(-c4ccccc4OC)cc3CC[C@@H]2CN(C)C)c1`, the Ki in [1] and in assay [3] was greater than 10 µM throughout. In assay [5], this compound gave an inhibition of 37.9%.
In the case of `CN(C)C[C@H]1CCc2cc(-c3ccccc3Cl)ccc2[C@]1(O)c1cccc(O)c1`, the figures for the Ki in [1], in assay [2] and in [3] were greater than 10 µM, 0.16 µM and greater than 10 µM, respectively. The EC50 in [4] was found to be 0.95 µM. The compound also returned a maximum response (Emax) in [4] of 216%.
Turning to `Cc1ccccc1-c1ccc2c(c1)CC[C@H](CN(C)C)[C@@]2(O)c1cccc(O)c1`, the inhibition constant (Ki) in [1] was greater than 10 µM; in assay [2], 0.14 µM; in [3], greater than 10 µM. The EC50 in assay [4] stood at 0.49 µM. This compound had a maximal effect (Emax) in [4] of 199%.
Take `COc1cccc([C@@]2(O)c3ccc(-c4ccc(C(F)(F)F)cc4)cc3CC[C@@H]2CN(C)C)c1`: the Ki in assay [1], in [2] and in assay [3] was greater than 10 µM each time.
Regarding `COc1ccccc1-c1ccc2c(c1)CC[C@H](CN(C)C)[C@@]2(O)c1cccc(O)c1`, the Ki in [1] is greater than 10 µM. Moreover, the inhibition constant (Ki) in assay [2] amounted to 0.0047 µM. The compound also registered an inhibition in [6] of 17.7%. In [4], this compound registered an EC50 of 0.0093 µM and a maximal effect (Emax) of 230%.
In the case of `CN(C)C[C@H]1CCc2cc(-c3ccc(Cl)c(Cl)c3)ccc2[C@]1(O)c1cccc(O)c1`, the Ki in assay [1], in assay [2] and in assay [3] was greater than 10 µM throughout.
Turning to `COc1ccccc1-c1ccc2c(c1)CCC(CN(C)C)C2(O)c1cccc(O)c1` (single isomer, unassigned; (+)), the Ki in assay [1] (cho), in [2] and in [3] (cho) was greater than 10 µM in each case.
For `COc1cccc([C@@]2(O)c3ccc(-c4ccccc4)cc3CC[C@@H]2CN(C)C)c1`, the inhibition constant (Ki) in assay [1] and in assay [2] was greater than 10 µM each time. In addition, in [6], the inhibition worked out at 37%.
With `COc1ccccc1-c1ccc2c(c1)CCC(CN(C)C)C2(O)c1cccc(O)c1` (single isomer, unassigned; (-)) [listing 2 of 2 here], the Ki in assay [1] is greater than 10 µM; in [2], 0.0027 µM; in [3] it was greater than 10 µM. The compound further displayed an EC50 in assay [4] of 0.0026 µM.
